Test results: ChEMBL document CHEMBL1158477, “Synthesis, in vivo evaluation, and molecular modeling studies of new pyrazolo[5,1-c][1,2,4]benzotriazine 5-oxide derivatives. Identification of a bifunctional hydrogen bond area related to the inverse agonism” (J Med Chem, 2009)
Each block holds one compound with its values, some of them ahead of it. The source made the active and inactive calls. No cut-off for these calls is given here.

Legend:
Bos taurus = organism: Bos taurus; experiment: Displacement of [3H]flumazenil from GABAA/Benzodiazepine receptor in bovine brain at 10 uM
Procedure, shortened: (§1)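 Bovine brain membranes; displacement of specific [3H]flumazenil (Ro15-1788) binding. Percent inhibition measured at 10 μM; Ki determined only when inhibition at that concentration exceeded 80%. Ki given as mean ± SEM of five determinations.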

[1] = Displacement of [3H]flumazenil from GABAA/Benzodiazepine receptor in bovine brain; set-up: species or system Bos taurus; procedure, shortened: as §1
Mus musculus [2] = experiment: Anxiolytic activity in CD1 albino mouse at 10 mg/kg, po after 30 mins by light/dark box test; assay type: functional, organism-based; set-up: dose 10 mg/kg
Procedure, shortened: (§2)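 Male CD-1 mice (22-24 g) given test substance po in 1% CMC (10 mL/kg), tested 30 min later in a light/dark box. Transfers between compartments and time spent in the illuminated side were measured. Values are mean ± SEM of 15-20 mice; compared with controls.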

Mus musculus [3] = experiment: Anxiolytic activity in CD1 albino mouse at 30 mg/kg, po after 30 mins by light/dark box test; assay type: functional, organism-based; set-up: dose 30 mg/kg; procedure, shortened: as §2
Mus musculus [4] = experiment: Anxiolytic activity in CD1 albino mouse at 30 mg/kg, po after 30 mins by light/dark box test in presence of flumazenil; assay type: functional, organism-based; set-up: dose 30 mg/kg
Procedure, shortened: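 Light/dark box in male CD-1 mice. Test substance given po in 1% CMC 30 min before the test, with flumazenil 100 mg/kg ip (saline) co-treatment. Transfers between compartments and time in the lit side recorded. Mean ± SEM of 15-20 mice.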

Mus musculus [5] = experiment: Effect on learning and memory process in CD1 albino mouse assessed as decrease in retention latency at 10 mg/kg, po after 24 hrs by passive avoidance test; assay type: functional, organism-based; set-up: dose 10 mg/kg
Procedure, shortened: (§3)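 Step-through passive avoidance in a two-compartment box (lit and dark compartments joined by a guillotine door). Male CD-1 mice dosed po (1% CMC) 30 min before training; retention tested 24 h later. Training and retention latencies recorded; mean ± SEM of 15-20 mice versus controls.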

Mus musculus [6] = experiment: Effect on ethanol-induced sleeping time in CD1 albino mouse assessed as increase in duration of loss of righting reflex at 10 mg/kg, po preincubated 30 mins before ethanol challenge; assay type: functional, organism-based; set-up: dose 10 mg/kg
Mus musculus [7] = experiment: Effect on ethanol-induced sleeping time in CD1 albino mouse assessed as increase in duration of loss of righting reflex at 30 mg/kg, po preincubated 30 mins before ethanol challenge; assay type: functional, organism-based; set-up: dose 30 mg/kg
Mus musculus [8] = experiment: Effect on motor coordination in CD1 albino mouse assessed as number of falls form rotarod at 10 mg/kg, po […] measured for 30 seconds after 30 mins of dosing by rotarod test; assay type: functional
Procedure, shortened: (§4)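 Rota-rod in male CD-1 mice with a pretest. Test substance given po in 1% CMC; falls from the rotating rod counted over 30 s, assessed 30 min after treatment.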

Mus musculus [9] = experiment: Effect on motor coordination in CD1 albino mouse assessed as number of falls form rotarod at 30 mg/kg, po […] measured for 30 seconds after 30 mins of drug infusion by rotarod test; assay type: functional; conditions: 30 mg/kg; procedure, shortened: as §4
Mus musculus [10] = experiment: Anticonvulsant activity against pentylenetetrazole-induced shock in CD1 albino mouse assessed as shock latency at 10 mg/kg, po preincubated for 30 mins before pentylenetetrazole challenge measured for 30 mins (RVb=253.1 +/- 13 seconds); assay type: functional
Mus musculus [11] = experiment: Anticonvulsant activity against pentylenetetrazole-induced shock in CD1 albino mouse assessed as shock latency at 30 mg/kg, po preincubated for 30 mins before pentylenetetrazole challenge measured for 30 mins (RVb=253.1 +/- 13 seconds); assay type: functional; conditions: 30 mg/kg
Mus musculus [12] = experiment: Anticonvulsant activity against pentylenetetrazole-induced convulsions in CD1 albino mouse assessed as convulsion latency at 10 mg/kg, po preincubated for 30 mins before pentylenetetrazole challenge measured for 30 mins (RVb=599 +/- 37.6 seconds); assay type: functional
Mus musculus [13] = experiment: Anticonvulsant activity against pentylenetetrazole-induced convulsions in CD1 albino mouse assessed as convulsion latency at 30 mg/kg, po preincubated for 30 mins before pentylenetetrazole challenge measured for 30 mins (RVb=599 +/- 37.6 seconds); assay type: functional; conditions: 30 mg/kg
Mus musculus [14] = experiment: Effect on spontaneous motility in CD1 albino mouse assessed as number of movement on plane board at 10 mg/kg, po after 30 mins by hole-board test; assay type: functional
Procedure, shortened: (§5)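 Hole-board test in male CD-1 mice: animals placed singly on the board and allowed to explore panel and holes. Test run 30 min after po dosing in 1% CMC (10 mL/kg). Hole entries (curiosity) and plane movements (spontaneous motility) counted; 10 mice per group, compared with CMC controls.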

Mus musculus [15] = experiment: Effect on spontaneous motility in CD1 albino mouse assessed as number of movement on plane board at 30 mg/kg, po after 30 mins by hole-board test; assay type: functional; conditions: 30 mg/kg; procedure, shortened: as §5
Mus musculus [16] = experiment: Effect on spontaneous motility in CD1 albino mouse assessed as number of movement on plane board at 50 mg/kg, po after 30 mins by hole-board test; assay type: functional; procedure, shortened: as §5
Mus musculus [17] = experiment: Effect on spontaneous motility in CD1 albino mouse assessed as number of movement on plane board at 100 mg/kg, po after 30 mins by hole-board test; assay type: functional; procedure, shortened: as §5
Mus musculus [18] = experiment: Effect on explorative capacity in CD1 albino mouse assessed as curiosity-related number of head plugging activity on hole at 10 mg/kg, po after 30 mins by hole-board test; assay type: functional; procedure, shortened: as §5
Mus musculus [19] = experiment: Effect on explorative capacity in CD1 albino mouse assessed as curiosity-related number of head plugging activity on hole at 30 mg/kg, po after 30 mins by hole-board test; assay type: functional; conditions: 30 mg/kg; procedure, shortened: as §5
Mus musculus [20] = experiment: Effect on explorative capacity in CD1 albino mouse assessed as curiosity-related number of head plugging activity on hole at 50 mg/kg, po after 30 mins by hole-board test; assay type: functional; procedure, shortened: as §5
Mus musculus [21] = experiment: Effect on explorative capacity in CD1 albino mouse assessed as curiosity-related number of head plugging activity on hole at 100 mg/kg, po after 30 mins by hole-board test; assay type: functional; procedure, shortened: as §5
Mus musculus [22] = experiment: Effect on motor coordination in CD1 albino mouse assessed as number of falls form rotarod at 3 mg/kg, po administered 60 mins before test measured for 30 seconds after 30 mins of drug infusion by rotarod test; assay type: functional; procedure, shortened: as §4
Mus musculus [23] = experiment: Anticonvulsant activity against pentylenetetrazole-induced shock in CD1 albino mouse assessed as shock latency at 3 mg/kg, po preincubated for 30 mins before pentylenetetrazole challenge measured for 30 mins (RVb=253.1 +/- 13 seconds); assay type: functional
Mus musculus [24] = experiment: Anticonvulsant activity against pentylenetetrazole-induced convulsions in CD1 albino mouse assessed as convulsion latency at 3 mg/kg, po preincubated for 30 mins before pentylenetetrazole challenge measured for 30 mins (RVb=599 +/- 37.6 seconds); assay type: functional
Mus musculus [25] = experiment: Effect on spontaneous motility in CD1 albino mouse assessed as number of movement on plane board at 3 mg/kg, po after 30 mins by hole-board test; assay type: functional; procedure, shortened: as §5
Mus musculus [26] = experiment: Effect on explorative capacity in CD1 albino mouse assessed as curiosity-related number of head plugging activity on hole at 3 mg/kg, po after 30 mins by hole-board test; assay type: functional; procedure, shortened: as §5
Mus musculus [27] = experiment: Anxiolytic activity in CD1 albino mouse at 3 mg/kg, po after 30 mins by light/dark box test; assay type: functional, organism-based; set-up: dose 3 mg/kg; procedure, shortened: as §2
Mus musculus [28] = experiment: Effect on learning and memory process in CD1 albino mouse assessed as improvement in retention latency at 3 mg/kg, po after 24 hrs by passive avoidance test; assay type: functional, organism-based; set-up: dose 3 mg/kg; procedure, shortened: as §3
Mus musculus [29] = experiment: Effect on learning and memory process in CD1 albino mouse assessed as improvement in retention latency at 10 mg/kg, po after 24 hrs by passive avoidance test; assay type: functional, organism-based; set-up: dose 10 mg/kg; procedure, shortened: as §3
Mus musculus [30] = experiment: Effect on ethanol-induced sleeping time in CD1 albino mouse assessed as increase in duration of loss of righting reflex at 3 mg/kg, po preincubated 30 mins before ethanol challenge; assay type: functional, organism-based; set-up: dose 3 mg/kg

SMILES: CCCCCCCCOc1ccc2c(c1)n1ncc(I)c1n[n+]2[O-]
- Activity (Bos taurus): > 80%
- Ki [1]: 1620 nM

SMILES: CCOC(=O)c1cnn2c1n[n+]([O-])c1ccc(-c3ccccc3)cc12
- Activity (Bos taurus): 40%

SMILES: [O-][n+]1nc2c(Cl)cnn2c2cc(-c3ccccc3)ccc21
- Activity (Bos taurus): 45%

SMILES: CC(Oc1ccc2c(c1)n1ncc(I)c1n[n+]2[O-])c1ccccc1 (single isomer, unassigned; (-))
- Activity (Mus musculus [2]): Active
- Activity (Mus musculus [3]): Active
- Activity (Mus musculus [4]): inactive
- Activity (Mus musculus [5]): Active
- Activity (Mus musculus [6]): inactive
- Activity (Mus musculus [7]): inactive
- Activity (Bos taurus): > 80%

SMILES: [O-][n+]1nc2ccnn2c2cc(-c3ccccc3)ccc21
- Activity (Bos taurus): 10%

SMILES: CC(Oc1ccc2c(c1)n1ncc(I)c1n[n+]2[O-])c1ccccc1 (stereo in doubt; (+)-16)
- Activity (Mus musculus [8]; 10 mg/kg): 2.5
- Activity (Mus musculus [9]): 1.3
- Activity (Mus musculus [10]; 10 mg/kg): 543.7 s
- Activity (Mus musculus [11]): 345.3 s
- Activity (Mus musculus [12]; 10 mg/kg): 733.5 s
- Activity (Mus musculus [13]): 607.7 s
- Activity (Mus musculus [14]; 10 mg/kg): 55.5
- Activity (Mus musculus [15]): 59.7
- Activity (Mus musculus [16]): 62.9
- Activity (Mus musculus [17]): 80
- Activity (Mus musculus [18]; 10 mg/kg): 25.1
- Activity (Mus musculus [19]): 31.9
- Activity (Mus musculus [20]): 39.3
- Activity (Mus musculus [21]): 30.4
- Ki [1]: 605 nM

SMILES: [O-][n+]1nc2c(I)cnn2c2cc(/C=C/c3ccccc3)ccc21
- Activity (Bos taurus): > 80%
- Ki [1]: 2000 nM

SMILES: CC(Oc1ccc2c(c1)n1ncc(I)c1n[n+]2[O-])c1ccccc1 (racemic)
- Activity (Bos taurus): > 80%

SMILES: CC(COc1ccc2c(c1)n1ncc(I)c1n[n+]2[O-])c1ccccc1 (racemic)
- Activity (Bos taurus): > 80%
- Ki [1]: 160 nM

More lines, in order of falling Ki [1], values ahead:

- Activity (Bos taurus): > 80%
- Ki [1]: 103 nM
SMILES: CC(Cc1ccccc1)Oc1ccc2c(c1)n1ncc(I)c1n[n+]2[O-] (racemic)

- Activity (Bos taurus): > 80%
- Ki [1]: 94 nM
SMILES: [O-][n+]1nc2c(I)cnn2c2cc(Oc3ccc4ccccc4c3)ccc21

- Activity (Bos taurus): > 80%
- Ki [1]: 12 nM
SMILES: CCOC(=O)c1cnn2c1n[n+]([O-])c1ccc(Oc3ccccc3)cc12

- Activity (Bos taurus): > 80%
- Ki [1]: 11 nM
SMILES: [O-][n+]1nc2c(I)cnn2c2cc(OCc3ccc(Cl)cc3)ccc21

- Activity (Bos taurus): > 80%
- Ki [1]: 4.5 nM
SMILES: COc1ccc(COc2ccc3c(c2)n2ncc(I)c2n[n+]3[O-])cc1

- Activity (Bos taurus): > 80%
- Ki [1]: 1.75 nM
SMILES: COc1ccccc1COC(=O)c1cnn2c1n[n+]([O-])c1ccc(Oc3ccccc3)cc12

- Activity (Bos taurus): > 80%
- Ki [1]: 1.3 nM
SMILES: [O-][n+]1nc2c(I)cnn2c2cc(OCc3ccncc3)ccc21
- Activity (Mus musculus [22]): 1.4
- Activity (Mus musculus [8]): 2.3
- Activity (Mus musculus [23]): 183 s
- Activity (Mus musculus [10]): 299 s
- Activity (Mus musculus [24]): 565.8 s
- Activity (Mus musculus [12]): 610.9 s
- Activity (Mus musculus [25]): 93.9
- Activity (Mus musculus [14]): 85.1
- Activity (Mus musculus [26]): 35.5
- Activity (Mus musculus [18]): 36.9
- Activity (Mus musculus [27]): inactive
- Activity (Mus musculus [2]): inactive
- Activity (Mus musculus [28]): Active
- Activity (Mus musculus [29]): Active
- Activity (Mus musculus [6]): inactive
- Activity (Mus musculus [30]): inactive

- Activity (Bos taurus): > 80%
- Ki [1]: 1 nM
SMILES: Ic1cnn2c1nnc1ccc(OCc3ccccc3)cc12

- Activity (Bos taurus): > 80%
- Ki [1]: 0.7 nM
SMILES: O=C(OCc1cccs1)c1cnn2c1n[n+]([O-])c1ccc(Oc3ccccc3)cc12

- Activity (Bos taurus): > 80%
- Ki [1]: 0.31 nM
SMILES: CCOc1cnn2c1n[n+]([O-])c1ccc(C(=O)OCc3ccccc3OC)cc12
